Screening data deposited in PubChem by several laboratories.
This is a sample that favours compounds with a hit; in the whole collection about 2.1% have one here.
ARFGAP1 inh – inhibitors of rat ARFGAP1 GAP activity, primary screen, biochemical, fluorescence polarization, GDP tracer; inhibition, % at 16.5 µM; ADP-ribosylation factor GTPase-activating protein 1 (Rattus norvegicus), Q62848; Arfgap1-stimulated ARF1 GTP hydrolysis, GDP FP detection; hit rate 0.26% among 360,000; AID 651572, 2012;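 active = inhibition above a per-plate limit, mean inhibition of low control wells plus 3 SD, cut at about 25% in these data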
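Assay system: purified rat His6-Arfgap1 residues 1-136 (GAP domain); Reagent: human Δ17 ARF1 bound to GTP; Dosing: 16.5 µM single point, 1.26% DMSO; Times: GTP hydrolysis reaction 2 h at 25 °C; Signal: FP, GDP Alexa 633 tracer displaced from anti-GDP antibody, 620/688 nm; Measure: % inhibition from polarization.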
ASAP1 GAP inh – inhibitors of human ASAP1 ArfGAP activity, primary screen, biochemical, fluorescence polarization | Arf-GAP with SH3 domain, ANK repeat and PH domain-containing protein 1 (Homo sapiens), … | ASAP1-stimulated ARF1 GTP hydrolysis, GDP FP detection | inhibition, % at 16.5 µM | hit rate 0.19% among 360,000; in the data active = inhibition above about 25%
APOBEC3G inh – APOBEC3G DNA deaminase inhibitors, primary screen, biochemical, fluorescence, single-stranded DNA substrate, uHTS; DNA dC->dU-editing enzyme APOBEC-3G (Homo sapiens), Q9HC16; hit rate 0.28% among 330,000; recombinant A3G, ssDNA deamination FAM/TAMRA fluorescence; inhibition, % at 20 µM;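 active = inhibition of at least 40% at 20 µM, with no more than 30% in the related APOBEC3A deaminase screen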
Target sequence (Q9HC16 whole entry, looked up): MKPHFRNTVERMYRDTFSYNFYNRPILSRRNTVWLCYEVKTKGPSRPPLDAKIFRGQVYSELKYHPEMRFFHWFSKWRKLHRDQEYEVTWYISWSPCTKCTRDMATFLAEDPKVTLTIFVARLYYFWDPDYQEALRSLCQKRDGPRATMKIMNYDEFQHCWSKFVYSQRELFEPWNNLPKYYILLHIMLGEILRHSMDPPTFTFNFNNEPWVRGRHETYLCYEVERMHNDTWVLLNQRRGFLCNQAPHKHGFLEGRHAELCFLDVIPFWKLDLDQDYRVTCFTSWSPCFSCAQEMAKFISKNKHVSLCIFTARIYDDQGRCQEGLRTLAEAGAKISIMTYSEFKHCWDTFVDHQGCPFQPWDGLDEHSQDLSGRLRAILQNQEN
A3A deaminase – APOBEC3A ssDNA deaminase inhibitors, primary screen, selectivity assay for APOBEC3G inhibitor project, biochemical, FAM/TAMRA oligo cleavage fluorescence | DNA dC->dU-editing enzyme APOBEC-3A (Homo sapiens), P31941 | recombinant A3A, FAM/TAMRA ssDNA deamination fluorescence | inhibition, % at 20 µM | hit rate 0.41% among 330,000 | AID 493011, 2011;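 active = at least 40% inhibition at 20 µM here, with at most 30% in a related deaminase screen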
C2C12 statin – suppressors of statin myotoxicity in C2C12 myotubes, primary screen, cell-based, single point, plate reader | C2C12 myotubes + simvastatin, ATP luminescence, 48 h; scaled: DMSO 0, geranylgeraniol control 100 | rescue of ATP level, % at 7.49 µM | hit rate 0.78% among 330,000 | AID 602340, 2012;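 active = mean ATP rescue above about 67%, or every replicate alone reaching that limit, limit read from the data, passing the limit was not always enough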;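 note: myotubes were challenged with 10 µM simvastatin during compound exposure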
SUMO Mot1 rescue – yeast Mot1-301 growth rescue at high temperature, primary screen, SUMOylation pathway inhibitor project, S. cerevisiae, ATP luminescence, 38.5C; growth rescue, % at 18.8 µM; hit rate 1% among 320,000; S. cerevisiae Mot1-301 growth rescue; percent above DMSO median, 100 means doubled;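 active = every valid replicate shows activation above 250% relative to neutral control wells; inactive = the rest, any valid replicate at or below 250%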
ASAP1 GAP conf – ASAP1 GAP activity inhibitors, confirmation, biochemical, fluorescence polarization, human, triplicate | shares compounds with ASAP1 GAP inh | hit rate 37% among 620 | ASAP1-stimulated Arf1 GTPase, GDP fluorescence polarization | inhibition, % at 16.5 µM | AID 624431, 2012;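 active = mean inhibition over triplicates exceeds the hit threshold derived for the earlier primary screening run, cut at about 25% in these data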
Numbers stand for hits; . = inactive; / = not tested or not shown.

SMILES	ARFGAP1 inh	ASAP1 GAP inh	APOBEC3G inh	A3A deaminase	C2C12 statin	SUMO Mot1 rescue	ASAP1 GAP conf
CN(C)CC(=O)N1[C@@H]2Cn3c(cccc3=O)[C@H]1[C@@H](C(=O)NCc1ccccc1)[C@@H]2CO	/	/	/	/	.	/	/
COc1cc(OC)cc(C(=O)N[C@H](C(=O)OCC(=O)c2c[nH]c3ccccc23)C(C)C)c1	.	27.8	.	.	.	.	.
O=C(c1n[nH]c(=O)c2ccccc12)N1CCN(S(=O)(=O)c2ccccc2Cl)CC1	.	25.4	.	.	.	.	.
C[C@@H]1CN([C@H](C)CO)C(=O)c2cc(NC(=O)Cc3cn(C)c4ccccc34)ccc2O[C@@H]1CN(C)CC1CCCCC1	/	/	/	/	.	/	/
COc1ccc([C@H]2CN(c3ccc(OC)cc3)C(=O)[C@@H]2CC(=O)Nc2ccccc2)cc1	.	28.1	/	/	.	/	.
Cc1ccc(NC(=O)CN2C(=O)S/C(=C\c3cc(Cl)c(OCC(=O)O)c(Cl)c3)C2=O)cc1	37.2	64.8	.	.	.	.	75.0
O=C(NCC(F)(F)F)[C@@H]1[C@@H](CO)[C@@H]2Cn3c(cccc3=O)[C@@H]2N1C(=O)C1CCCC1	/	/	/	/	.	/	/
Cc1ccc(S(=O)(=O)N[C@@H]2CC[C@@H](CC(=O)NCCN3CCCCC3)O[C@@H]2CO)cc1	/	/	/	/	.	/	/
COc1ccccc1NC(=O)Cn1nnc(-c2ccccc2NC(=O)c2ccco2)n1	.	28.2	.	.	.	.	.
C[C@@H]1CN([C@H](C)CO)C(=O)c2cccc(NS(=O)(=O)c3cccs3)c2O[C@H]1CN(C)Cc1ccc(Cl)c(Cl)c1	/	/	/	/	.	/	/
CC(=O)Nc1ccc(C(=O)Nc2cccc(-c3cnc4ccccc4n3)c2)cc1	.	39.9	/	/	/	/	80.3
C[C@H]1CN([C@@H](C)CO)C(=O)c2cccc(NC(=O)Nc3ccc(F)cc3)c2O[C@@H]1CN(C)Cc1ccccc1	/	/	/	/	.	/	/
COc1ccc(/C=C2\Oc3cc(OC(=O)N4CCOCC4)ccc3C2=O)cc1	.	32.6	.	.	/	.	70.0
CCCC#Cc1cnc2c(c1)C(=O)N([C@@H](C)CO)C[C@@H](C)[C@H](CN(C)C(=O)c1ccc(F)cc1)O2	/	/	/	/	.	/	/
Cc1cc(O)c(-c2cc(C(=O)Nc3ccc(S(=O)(=O)N4CCOCC4)cc3)[nH]n2)cc1C	.	.	.	.	.	.	/
O=C(C[C@@H]1C[C@H]2c3cc(NC(=O)Nc4ccccc4)ccc3O[C@H]2[C@H](CO)O1)NCCN1CCCCC1	/	/	/	/	.	/	/
COc1ccc(-n2nnc3c(=O)n(CC(=O)Nc4ccc5c(c4)OCCO5)cnc32)cc1OC	.	108.3	.	.	.	.	72.9
Cc1ccc(NC(=O)COc2ccc(CCO)cc2-n2nc3ccccc3n2)cc1C	.	26.3	.	.	.	.	.
C[C@@H]1CN([C@H](C)CO)C(=O)Cc2cc(NC(=O)Nc3cccc4ccccc34)ccc2O[C@H]1CN(C)C(=O)Nc1ccc(F)cc1	/	/	/	/	.	/	/
CCNC(=O)/C(C#N)=C/c1c(N2CC(C)OC(C)C2)nc2ccccn2c1=O (centres undefined)	.	49.3	.	.	/	.	.
CCCC(=O)Nc1ccc2c(c1)C(=O)N(C)C[C@H](OC)[C@@H](C)CN(C(=O)c1ccccc1F)[C@@H](C)CO2	/	/	/	/	.	/	/
CCOC(=O)Nc1ccc2c(c1)C(=NO)c1ccccc1-2	.	27.6	/	/	/	/	.
COc1ccc(-c2cnc3c(c2)C(=O)N([C@H](C)CO)C[C@@H](C)[C@@H](CN(C)C)O3)cc1	/	/	/	/	.	/	/
CCOC(=O)C1=C(CSc2nc(-c3ccccc3)ccc2C#N)OC(N)=C(C#N)C1c1ccccc1 (centres undefined)	.	27.1	.	.	.	.	.
